Activity calls are given as the source filed them. No cut-off for these calls is given here.

Assay [1] is described as follows: Ratio of IC50 for rat L6 cells to IC50 for Plasmodium falciparum NF54. An outline of the steps: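 Ratio of two IC50s. P. falciparum NF54 was grown in human erythrocytes (Trager–Jensen) for a 72 h assay window, with growth read as [3H]hypoxanthine incorporation. Cytotoxicity was measured in rat skeletal myoblast L6 cells.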
The subject of assay [2] is L6. In words: Cytotoxicity against rat L6 cells after 72 hrs by Alamar Blue assay. The class given is cell-based. A general note: Resazurin is reduced to fluorescent resorufin, in cell work by metabolically active cells.
Assay [3] addresses T1, HSP90 (Plasmodium falciparum 3D7, UniProt Q8IL32).
T1 sequence (Q8IL32 whole entry): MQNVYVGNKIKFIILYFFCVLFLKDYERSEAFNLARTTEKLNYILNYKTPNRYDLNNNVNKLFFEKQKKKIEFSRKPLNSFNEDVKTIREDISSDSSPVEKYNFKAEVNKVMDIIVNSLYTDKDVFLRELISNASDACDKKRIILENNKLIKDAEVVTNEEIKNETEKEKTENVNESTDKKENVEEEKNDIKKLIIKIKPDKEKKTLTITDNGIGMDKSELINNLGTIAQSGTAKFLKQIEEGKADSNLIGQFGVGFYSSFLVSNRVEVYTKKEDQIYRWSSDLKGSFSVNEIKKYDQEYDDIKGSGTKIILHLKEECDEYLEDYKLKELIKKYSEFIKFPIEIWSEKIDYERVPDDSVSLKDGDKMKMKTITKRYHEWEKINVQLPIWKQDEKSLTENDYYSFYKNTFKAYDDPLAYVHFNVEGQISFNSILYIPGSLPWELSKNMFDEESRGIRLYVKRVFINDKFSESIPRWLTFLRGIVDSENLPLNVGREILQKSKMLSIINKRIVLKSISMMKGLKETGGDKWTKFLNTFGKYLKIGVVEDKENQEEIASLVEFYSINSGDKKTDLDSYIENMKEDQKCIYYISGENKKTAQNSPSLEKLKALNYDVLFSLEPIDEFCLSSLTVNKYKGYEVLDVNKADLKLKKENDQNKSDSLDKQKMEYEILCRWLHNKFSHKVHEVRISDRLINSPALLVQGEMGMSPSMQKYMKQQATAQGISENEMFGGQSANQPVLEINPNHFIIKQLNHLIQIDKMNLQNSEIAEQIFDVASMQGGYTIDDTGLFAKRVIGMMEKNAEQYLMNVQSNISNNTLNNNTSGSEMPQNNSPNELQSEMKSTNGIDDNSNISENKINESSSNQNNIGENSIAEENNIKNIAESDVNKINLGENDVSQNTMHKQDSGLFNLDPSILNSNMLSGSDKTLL
In words: Binding affinity to N-terminal FLAG-tagged Plasmodium falciparum recombinant HSP90 (1 to 223) expressed in Escherichia coli BL21(DE3) by microscale thermophoresis assay. The method, boiled down:
(§1)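 Recombinant Pf Hsp90 proteins were expressed in E. coli BL21 DE3 pLysS in LB, induced with 0.5 mM IPTG for 18 h at 20 °C. They were purified by His-affinity then size exclusion, keeping the 33 kDa fractions. Ligand was titrated in 1:1 dilutions against 100 nM protein with 5% DMSO. MST was run at 40% LED and 40% MST power.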
In general terms: In MST a laser heats a spot of the sample, and binding alters the fluorescence response.

Assay [4] has as its system Plasmodium falciparum. Put plainly: Antiplasmodial activity against Plasmodium falciparum NF54 infected in human erythrocytes assessed as growth inhibition by [3H]hypoxanthine incorporation assay. Format: functional, organism-based.
A short description of assay [5]: Inhibition of Plasmodium falciparum HSP90 ISG-LGA mutant expressed in yeast assessed as growth inhibition of host after 72 hrs. An outline of the steps:
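Host was an isogenic S. cerevisiae strain derived from DP533 (Δhsc82 Δhsp82 pdr5), carrying Flag-tagged PfHsp90 ISG-LGA/K313Q from a low-copy plasmid as its only Hsp90. Cultures were diluted to OD600 0.1 in minimal medium with 2% DMSO. OD600 was read every 30 min for 72 h. Growth % was maximal growth-curve slope relative to solvent-only; IC50 from triplicate dose-response.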

Assay [6] can be described thus: Binding affinity to N-terminal FLAG-tagged Plasmodium falciparum recombinant HSP90 R98K mutant expressed in Escherichia coli BL21(DE3) by microscale thermophoresis assay. The method, boiled down: as §1
Assay [7] can be described thus: Binding affinity to N-terminal FLAG-tagged Plasmodium falciparum recombinant HSP90 ISG-LGA mutant expressed in Escherichia coli BL21(DE3) by microscale thermophoresis assay. An outline of the steps: as §1
Assay [8] concerns Heat-shock protein (Plasmodium falciparum), Q25869 [K313Q]. In words: Inhibition of Plasmodium falciparum HSP90 K313Q mutant expressed in yeast assessed as growth inhibition of host at 100 uM after 72 hrs.
Sequence of Heat-shock protein (Plasmodium falciparum), Q25869 [K313Q] (Q25869 whole entry K313Q): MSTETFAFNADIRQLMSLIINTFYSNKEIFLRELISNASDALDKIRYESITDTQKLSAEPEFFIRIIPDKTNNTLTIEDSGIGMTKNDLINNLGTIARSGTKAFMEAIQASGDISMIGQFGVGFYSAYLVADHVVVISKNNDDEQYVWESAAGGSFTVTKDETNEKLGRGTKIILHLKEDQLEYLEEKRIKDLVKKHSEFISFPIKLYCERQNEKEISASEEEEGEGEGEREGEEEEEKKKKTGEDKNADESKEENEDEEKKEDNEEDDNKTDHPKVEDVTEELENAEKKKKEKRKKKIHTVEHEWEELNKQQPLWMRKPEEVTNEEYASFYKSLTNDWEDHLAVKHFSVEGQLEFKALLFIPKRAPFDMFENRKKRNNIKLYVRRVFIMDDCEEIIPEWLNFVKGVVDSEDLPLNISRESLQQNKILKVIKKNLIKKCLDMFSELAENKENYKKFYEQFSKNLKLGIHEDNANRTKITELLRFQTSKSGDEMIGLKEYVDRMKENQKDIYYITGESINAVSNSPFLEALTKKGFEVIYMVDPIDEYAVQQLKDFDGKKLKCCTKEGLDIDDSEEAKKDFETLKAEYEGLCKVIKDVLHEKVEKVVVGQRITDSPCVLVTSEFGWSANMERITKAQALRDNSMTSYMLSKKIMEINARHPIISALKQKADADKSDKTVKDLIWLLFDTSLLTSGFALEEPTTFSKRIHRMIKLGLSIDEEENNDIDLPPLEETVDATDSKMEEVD

One may read the IC50 as the concentration needed to halve the response being measured. The term Kd denotes the free concentration of one partner at which half of the binding sites on the other are occupied at equilibrium, for simple one-to-one binding. As for `COCC(=O)Nc1c(C(=O)OC)n(CCC(C)C)c2ncc(NC(C)C)cc12`, the Ratio IC50 in assay [1] stood at 4. For the same compound, the IC50 in assay [2] (Rattus norvegicus, L6, 72 h) turned out to be 56 µM; in assay [4] (Plasmodium falciparum, NF54), 13.8 µM. Further, the Kd in assay [3] was found to be 175 µM.
As for `COCC(=O)Nc1c(C(=O)OC)n(CCC(C)C)c2ncc(NC(C)CCC=C(C)C)cc12` (racemic), the “Ratio IC50” value in assay [1] is recorded as above 10. For the same compound, the IC50 came to 63 µM in assay [2] (Rattus norvegicus, L6, 72 h); 61.2 µM in assay [5]; 5.75 µM in assay [4] (Plasmodium falciparum, NF54). Besides, the figures for the Kd in assay [3] and in assay [6] were 14.1 µM and 16.5 µM, respectively.
For `COC1=C2C[C@@H](C)C[C@H](OC)[C@H](O)[C@@H](C)/C=C(\C)[C@H](OC(N)=O)[C@@H](OC)/C=C\C=C(/C)C(=O)NC(=CC1=O)C2=O` [GELDANAMYCIN], the values for the IC50 in assay [2] (l6) and in assay [4] were 6 µM and 0.148 µM, respectively. For the same compound, the dissociation constant (Kd) in assay [7] worked out at 0.103 µM.
As for `COCC(=O)Nc1c(C(=O)OC)n(CCC(C)C)c2ncc(NC3CCCCCCC3)cc12`, the “Ratio IC50” value in assay [1] is above 10. Moreover, the IC50 in assay [2] (Rattus norvegicus, L6, 72 h) was found to be 56 µM; in assay [4] (Plasmodium falciparum, NF54) it was 5.02 µM. Further, the dissociation constant (Kd) in assay [3] worked out at 25.4 µM.
For the compound `COCC(=O)Nc1c(C(=O)OC)n(C)c2ncc(NC(C)CCC=C(C)C)cc12` (racemic), in assay [3], the Kd came to 115 µM.
In the case of `COCCn1c(C(=O)OC)c(NC(=O)Cc2ccccc2)c2cc(NC3CCCCCCC3)cnc21`, the inhibition result in assay [8] is “Active”.

(Values after ChEMBL document CHEMBL3232740, “Differences in conformational dynamics between Plasmodium falciparum and human Hsp90 orthologues enable the structure-based discovery of pathogen-selective inhibitors” (J Med Chem, 2014).)
